Results on 15 compounds are retold here after ChEMBL document CHEMBL2040754, “Regioselective reaction: synthesis, characterization and pharmacological activity of some new Mannich and Schiff bases containing sydnone” (2012).

Common to all, as to type: functional
For assay [1], the system named is Rattus norvegicus. As to the kind of experiment: Analgesic activity in Wistar albino rat assessed as thermal-stimulus induced tail flick latency time at 20 mg/kg measured after 90 mins (reference value: 3.25 +/- 0.005 secs). In general terms: Hot-plate and tail-flick tests time the reaction to a heat stimulus.
Assay [2] deals with Rattus norvegicus. In words: Analgesic activity in Wistar albino rat assessed as thermal-stimulus induced tail flick latency time at 20 mg/kg measured after 60 mins (reference value: 3.34 +/- 0.005 secs).
Assay [3] relates to Rattus norvegicus. In words: Analgesic activity in Wistar albino rat assessed as thermal-stimulus induced tail flick latency time at 20 mg/kg measured after 30 mins (reference value: 3.23 +/- 0.005 secs).
Assay [4] relates to Rattus norvegicus. In words: Antiinflammatory activity in Wistar albino rat assessed as reduction of carrageenan-induced paw edema at 20 mg/kg, po measured after 2 hrs by plethysmometer. Further details: scale not given: the % may be the effect or the level left. In a few lines:
(§1)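 Rats 150e200 g dosed orally with test suspension 20 mg/kg, control given 1 mL of 1% carboxymethyl cellulose suspension. After 30 min, 0.1 mL of 1% carrageenan in normal saline injected subcutaneously into the sub-plantar region of the right hind paw. Paw volume read by plethysmometer at 0 h, 30, 60 and 120 min. Data as mean, one-way ANOVA then Dunnett's t-test.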

For assay [5], the system named is Rattus norvegicus. As to the kind of experiment: Antiinflammatory activity in Wistar albino rat assessed as reduction of carrageenan-induced paw edema at 20 mg/kg, po measured after 1 hr by plethysmometer. The arrangement: scale not given: the % may be the effect or the level left. The essentials: as §1
Assay [6] relates to Rattus norvegicus. In words: Antiinflammatory activity in Wistar albino rat assessed as reduction of carrageenan-induced paw edema at 20 mg/kg, po measured after 30 mins by plethysmometer. Further details: scale not given: the % may be the effect or the level left. In a few lines: as §1
A general note: The carrageenan paw model is a standard test of acute inflammation.

As for `CCN1CCN(Cn2nc(C(C)c3ccc(CC(C)C)cc3)n(/N=C/c3c([O-])on[n+]3-c3ccccc3)c2=S)CC1` (centres undefined), the Time in assay [1] came to 6.41 s; in assay [2], 5.39 s; in assay [3] it was 4.4 s. Also, the Activity in assay [4] stood at 54.5%; in assay [5], 46.9%; in assay [6] it was 38.7%.
For the compound `CC(C)Cc1ccc(C(C)c2nn(CN3CCCCC3)c(=S)n2/N=C/c2c([O-])on[n+]2-c2ccccc2)cc1` (centres undefined), the Time is recorded as 6.8 s in assay [1], 5.73 s in assay [2] and 4.56 s in assay [3]. Besides, the Activity in assay [4] is 67.9%; in assay [5], 56.1%; in assay [6] it was 45%.
For the compound `CC(C)Cc1ccc(C(C)c2n[nH]c(=S)n2/N=C/c2c([O-])on[n+]2-c2ccccc2)cc1` (centres undefined), the Time in assay [1] came to 6.6 s; in assay [2], 6.24 s; in assay [3] it was 5.76 s. Also, the Activity in assay [4] came to 50.2%; in assay [5], 39.4%; in assay [6], 32.9%.
With `CC(C)Cc1ccc(C(C)c2nn(CN3CCN(c4ccccc4)CC3)c(=S)n2/N=C/c2c([O-])on[n+]2-c2ccccc2)cc1` (centres undefined), the results for the Time in assay [1], in assay [2] and in assay [3] were 6.05 s, 5.03 s and 4.19 s, respectively. Further, the values for the Activity in assay [4], in assay [5] and in assay [6] were 38.5%, 34.2% and 27.9%, respectively.
As to `CC(C)Cc1ccc(C(C)c2nn(CN3CCOCC3)c(=S)n2/N=C/c2c([O-])on[n+]2-c2ccccc2)cc1` (centres undefined), the Time is 6.9 s in assay [1], 6.1 s in assay [2] and 4.92 s in assay [3]. Moreover, the values for the Activity in assay [4], in assay [5] and in assay [6] were 65.3%, 55.3% and 43.7%, respectively.
On to `COc1ccc(-[n+]2noc([O-])c2/C=N/n2c(C(C)c3ccc(CC(C)C)cc3)nn(CN3CCOCC3)c2=S)cc1` (centres undefined), for which the Time in assay [1] is 6.82 s; in assay [2], 5.92 s; in assay [3] it was 4.77 s. Besides, the Activity in assay [4] is reported as 65.8%; in assay [5], 57%; in assay [6] it was 49%.
As for `Cc1ccc(-[n+]2noc([O-])c2/C=N/n2c(C(C)c3ccc(CC(C)C)cc3)nn(CN3CCN(C)CC3)c2=S)cc1` (centres undefined), the Time in assay [1] was 6.21 s; in assay [2] it was 5.25 s; in assay [3], 4.52 s. Moreover, the values for the Activity in assay [4], in assay [5] and in assay [6] were 56.2%, 48.7% and 36.5%, respectively.
For `Cc1ccc(-[n+]2noc([O-])c2/C=N/n2c(C(C)c3ccc(CC(C)C)cc3)nn(CN3CCN(c4ccccc4)CC3)c2=S)cc1` (centres undefined), the results for the Time in assay [1], in assay [2] and in assay [3] were 5.35 s, 4.41 s and 4.15 s, respectively. Further, the Activity in assay [4] came out at 40.2%; in assay [5], 35.9%; in assay [6], 31.5%.
Turning to `Cc1ccc(-[n+]2noc([O-])c2/C=N/n2c(C(C)c3ccc(CC(C)C)cc3)n[nH]c2=S)cc1` (centres undefined), the results for the Time in assay [1], in assay [2] and in assay [3] were 6.92 s, 6.11 s and 4.99 s, respectively. For the same compound, the figures for the Activity in assay [4], in assay [5] and in assay [6] were 55.4%, 46.9% and 39.2%, respectively.
Consider `COc1ccc(-[n+]2noc([O-])c2/C=N/n2c(C(C)c3ccc(CC(C)C)cc3)nn(CN3CCCCC3)c2=S)cc1` (centres undefined), for which the figures for the Time in assay [1], in assay [2] and in assay [3] were 6.26 s, 5.55 s and 4.61 s, respectively. In addition, the Activity is on record as 56.2% in assay [4], 48.6% in assay [5] and 42.7% in assay [6].
With `CC(C)=CCN1CC[C@]2(C)c3cc(O)ccc3C[C@H]1[C@H]2C` [(+)-PENTAZOCINE], the Time was 7.45 s in assay [1], 6.95 s in assay [2] and 6.25 s in assay [3].
For `COc1ccc(-[n+]2noc([O-])c2/C=N/n2c(C(C)c3ccc(CC(C)C)cc3)n[nH]c2=S)cc1` (centres undefined), the Time in assay [1] came out at 7.23 s; in assay [2], 6.3 s; in assay [3] it was 5.41 s. Also, the Activity was 64% in assay [4], 55.2% in assay [5] and 48.6% in assay [6].
Consider `Cc1ccc(-[n+]2noc([O-])c2/C=N/n2c(C(C)c3ccc(CC(C)C)cc3)nn(CN3CCOCC3)c2=S)cc1` (centres undefined), for which the Time in assay [1] came out at 7.12 s; in assay [2], 5.91 s; in assay [3] it was 5.15 s. Besides, the Activity is reported as 66.6% in assay [4], 53% in assay [5] and 41.9% in assay [6].
`Cc1ccc(-[n+]2noc([O-])c2/C=N/n2c(C(C)c3ccc(CC(C)C)cc3)nn(CN3CCCCC3)c2=S)cc1` (centres undefined): the Time worked out at 5.1 s in assay [1], 4.31 s in assay [2] and 3.92 s in assay [3]. For the same compound, the Activity in assay [4] came out at 54.1%; in assay [5], 46.9%; in assay [6], 39.1%.
In the case of `COc1ccc2c(c1)c(CC(=O)O)c(C)n2C(=O)c1ccc(Cl)cc1` [INDOMETHACIN], the Activity in assay [4] is 70.1%; in assay [5] it was 65.8%; in assay [6] it was 58.1%.
